pIC50: −log10 of the molar value. The source made the active and inactive calls. The rule behind the calls is not given here.
How the values were obtained:
[1] = tested on: Rattus norvegicus; test: Effect on insulin resistance in iv dosed Sprague-Dawley rat assessed as plasma concentration required to show relative HOMA index of 3; format: functional, organism-based
[2] = molecular target: Phosphatidylinositol 4,5-bisphosphate 3-kinase catalytic subunit alpha isoform (Homo sapiens, UniProt P42336); test: Inhibition of recombinant human PI3Kalpha using PIP2 as substrate preincubated for 20 mins followed by substrate and ATP addition and measured after 20 mins by biotinylated-PIP3 based alphascreen assay
[3] = molecular target: Phosphatidylinositol 4,5-bisphosphate 3-kinase catalytic subunit beta isoform (Homo sapiens, UniProt P42338); test: Inhibition of recombinant human PI3Kbeta using PIP2 as substrate preincubated for 20 mins followed by substrate and ATP addition and measured after 20 mins by biotinylated-PIP3 based alphascreen assay
[4] = species: Homo sapiens; test: Inhibition of PI3Kalpha/beta/gamma/delta in human platelet rich plasma assessed as reduction in TRAP-induced platelet aggregation at 5 uM preincubated for 10 mins followed by TRAP addition and measured after 5 mins by light transmission aggregometry; format: cell-free; details: time 15.0 min
Method in brief: (§1)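 Venous blood from healthy human donors, citrate-anticoagulated; undiluted platelet-rich plasma tested in an in-house 96-well plate light transmission aggregometry assay. Agonist concentration-response curves run without and with inhibitor. Values are means, n = 4.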

[5] = species: Homo sapiens; test: Inhibition of PI3Kalpha/beta/gamma/delta in human platelet rich plasma assessed as reduction in ADP-induced platelet aggregation at 5 uM preincubated for 10 mins followed by ADP addition and measured after 5 mins by light transmission aggregometry; format: cell-free; details: time 15.0 min; method in brief: as §1
[6] = species: Homo sapiens; test: Inhibition of PI3Kalpha/beta/gamma/delta in human platelet rich plasma assessed as reduction in collagen-induced platelet aggregation at 5 uM preincubated for 10 mins followed by collagen addition and measured after 10 mins by light transmission aggregometry; format: cell-free; details: time 20.0 min; method in brief: as §1

Phosphatidylinositol 4,5-bisphosphate 3-kinase catalytic subunit alpha isoform, sequence (P42336 whole entry, canonical isoform): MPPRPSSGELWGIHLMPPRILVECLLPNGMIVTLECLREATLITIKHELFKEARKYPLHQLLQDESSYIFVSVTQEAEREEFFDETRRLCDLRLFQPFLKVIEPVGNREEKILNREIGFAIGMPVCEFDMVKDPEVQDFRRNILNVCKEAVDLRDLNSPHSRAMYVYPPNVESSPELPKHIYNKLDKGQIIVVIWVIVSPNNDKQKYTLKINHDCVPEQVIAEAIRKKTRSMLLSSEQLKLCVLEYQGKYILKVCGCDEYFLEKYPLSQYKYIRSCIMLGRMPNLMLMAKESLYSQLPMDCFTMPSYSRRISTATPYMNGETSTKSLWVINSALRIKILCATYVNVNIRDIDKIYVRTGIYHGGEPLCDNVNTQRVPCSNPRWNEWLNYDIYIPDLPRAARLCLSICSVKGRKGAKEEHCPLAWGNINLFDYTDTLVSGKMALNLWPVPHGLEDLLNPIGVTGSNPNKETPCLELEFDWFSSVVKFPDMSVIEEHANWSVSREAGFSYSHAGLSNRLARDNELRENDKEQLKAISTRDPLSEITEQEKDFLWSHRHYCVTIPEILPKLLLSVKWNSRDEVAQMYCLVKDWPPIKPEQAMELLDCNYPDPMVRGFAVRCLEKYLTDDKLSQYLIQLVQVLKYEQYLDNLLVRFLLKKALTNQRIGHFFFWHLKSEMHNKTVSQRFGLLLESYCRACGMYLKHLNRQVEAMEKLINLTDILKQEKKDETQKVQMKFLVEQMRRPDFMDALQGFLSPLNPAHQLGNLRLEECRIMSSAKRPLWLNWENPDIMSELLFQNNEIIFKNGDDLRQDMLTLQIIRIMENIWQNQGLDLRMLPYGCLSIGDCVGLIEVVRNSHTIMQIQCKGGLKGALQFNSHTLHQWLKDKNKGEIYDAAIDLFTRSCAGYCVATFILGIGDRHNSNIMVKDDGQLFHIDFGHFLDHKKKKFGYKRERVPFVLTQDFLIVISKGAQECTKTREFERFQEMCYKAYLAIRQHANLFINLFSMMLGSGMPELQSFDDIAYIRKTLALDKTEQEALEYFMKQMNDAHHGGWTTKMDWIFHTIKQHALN
Phosphatidylinositol 4,5-bisphosphate 3-kinase catalytic subunit beta isoform, sequence (P42338 whole entry, canonical isoform): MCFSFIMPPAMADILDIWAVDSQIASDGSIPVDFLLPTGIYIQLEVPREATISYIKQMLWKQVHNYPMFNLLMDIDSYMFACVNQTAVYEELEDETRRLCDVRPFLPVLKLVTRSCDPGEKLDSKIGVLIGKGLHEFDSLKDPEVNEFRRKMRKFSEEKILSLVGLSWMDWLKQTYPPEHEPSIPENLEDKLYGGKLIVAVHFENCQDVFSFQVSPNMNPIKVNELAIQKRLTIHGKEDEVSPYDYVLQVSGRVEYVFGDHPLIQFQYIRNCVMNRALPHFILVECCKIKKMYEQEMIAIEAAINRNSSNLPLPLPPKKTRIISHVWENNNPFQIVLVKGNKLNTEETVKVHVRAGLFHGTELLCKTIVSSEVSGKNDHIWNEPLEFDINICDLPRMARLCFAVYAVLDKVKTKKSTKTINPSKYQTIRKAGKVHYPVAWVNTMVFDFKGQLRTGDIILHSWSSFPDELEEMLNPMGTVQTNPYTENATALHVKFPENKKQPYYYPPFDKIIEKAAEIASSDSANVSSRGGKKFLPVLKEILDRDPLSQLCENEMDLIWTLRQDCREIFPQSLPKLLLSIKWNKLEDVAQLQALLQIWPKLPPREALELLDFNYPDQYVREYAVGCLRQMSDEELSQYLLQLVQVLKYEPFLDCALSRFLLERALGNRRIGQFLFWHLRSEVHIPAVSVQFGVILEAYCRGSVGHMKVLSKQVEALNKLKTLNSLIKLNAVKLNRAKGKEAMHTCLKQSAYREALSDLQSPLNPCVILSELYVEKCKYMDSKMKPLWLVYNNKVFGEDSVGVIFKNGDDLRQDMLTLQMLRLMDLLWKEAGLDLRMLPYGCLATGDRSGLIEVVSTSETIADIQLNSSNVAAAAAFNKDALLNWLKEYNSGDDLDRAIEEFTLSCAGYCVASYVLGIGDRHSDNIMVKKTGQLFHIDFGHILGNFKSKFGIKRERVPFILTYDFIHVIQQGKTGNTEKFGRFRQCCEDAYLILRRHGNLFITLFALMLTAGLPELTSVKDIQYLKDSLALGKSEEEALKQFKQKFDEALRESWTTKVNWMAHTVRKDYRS

Row | SMILES | Cp [1] | pIC50 [2] | pIC50 [3] | inhibition [4] | inhibition [5] | inhibition [6]
1 | Cc1cc(C(C)Nc2ccccc2C(=O)O)c2nc(N3CCOCC3)cc(=O)n2c1 (stereo not given) | 30 µM | – | – | – | – | –
2 | CC(=O)Nc1nc(C)c(-c2cnc(Cl)c(NS(C)(=O)=O)c2)s1 | 0.3 µM | 8.00 | 6.96 | – | – | –
3 | Cc1cc(F)ccc1Oc1cccc2c(=O)cc(N3CCOCC3)[nH]c12 | > 40 µM | 4.64 | 6.80 | – | – | –
4 | COC[C@H]1OC(=O)c2coc3c2[C@@]1(C)C1=C(C3=O)[C@@H]2CCC(=O)[C@@]2(C)C[C@H]1OC(C)=O | – | – | – | Active | Active | Active

From ChEMBL document CHEMBL5678808, “Human target validation of phosphoinositide 3-kinase (PI3K)β: effects on platelets and insulin sensitivity, using AZD6482 a novel PI3Kβ inhibitor” (J Thromb Haemost, 2012)
